Laboratory results taken from ChEMBL document CHEMBL4689842, “EUbOPEN Chemogenomics Library wave 1” (2021).
Where “and” joins values, the source holds several entries; their conditions need not be identical. Equal entries are not always repeated.

Columns and labels:
Format in all cases: toxicity, cell-based
HEK-293T = test: Incucyte cell viability with HEK293T; conditions: human, 10 µM, compound concentration 10 uM; further: filed as whole numbers so only -1 and 0 and 1 occur
Fibroblast = test: Multiplex assay against human fibroblast
Method in brief: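 Imaging took place on a CQ1 microscope at 37°C and 5% CO2 once compound had been added to live cells stained at seeding with Hoechst33342, BioTracker Green Microtubule Cytoskeleton Dye, MitoTracker Red and Annexin V Alexa Fluor 680. CellPathfinder machine-learning gating classed cells as Hoechst high-intensity objects or normal cells, classed normal cells as having healthy, pyknosed or fragmented nuclei, and classed pyknosed cells as mitotic or apoptotic. Tubulin, mitochondrial-mass and membrane-permeability phenotypes are per cents of the healthy-nucleus cells.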

U2OS = test: Incucyte cell viability with U2OS; conditions: human, 10 µM, compound concentration 10 uM; further: filed as whole numbers so only -1 and 0 and 1 occur
[1] = 6 h, replicate number 1, timepoint 6 hours
[2] = 12 h, replicate number 1, timepoint 12 hours
[3] = 18 h, replicate number 1, timepoint 18 hours
[4] = 24 h, replicate number 1, timepoint 24 hours
[5] = 12 h, 1 µM, compound concentration 1 uM, replicate 1
[6] = 12 h, 1 µM, compound concentration 1 uM, replicate 2
[7] = 12 h, 10 µM, compound concentration 10 uM, replicate 1
[8] = 12 h, 10 µM, compound concentration 10 uM, replicate 2
[9] = 24 h, 1 µM, compound concentration 1 uM, replicate 1
[10] = 24 h, 1 µM, compound concentration 1 uM, replicate 2
[11] = 24 h, 10 µM, compound concentration 10 uM, replicate 1
[12] = 24 h, 10 µM, compound concentration 10 uM, replicate 2
[13] = 48 h, 10 µM, compound concentration 10 uM, replicate 1
[14] = 48 h, 10 µM, compound concentration 10 uM, replicate 2

Question: What does the source list for `c1ccc(-c2oc3ncnc(NC[C@@H]4CCCO4)c3c2-c2ccccc2)cc1`?
Answer: Growth Rate (HEK-293T; [1]): 0; Growth Rate (HEK-293T; [2]): 0; Growth Rate (HEK-293T; [3]): 0; Growth Rate (HEK-293T; [4]): 0; Population Apoptotic (%) (Fibroblast; [5]): 77% and 68%; Population Fragmented Nuclei (%) (Fibroblast; [5]): 30% and 24%; Population Healthy Nuclei (%) (Fibroblast; [5]): 49% and 53%; Population Hoechst High Intensity Objects (%) (Fibroblast; [5]): 11% and 13%; Population Membrane Permeable-Phenotype (%) (Fibroblast; [5]): 22% and 42%; Population Mitochondria Different-Phenotype (%) (Fibroblast; [5]): 7% and 16%; Population Mitotic Cells (%) (Fibroblast; [5]): 22% and 31%; Population Normal (%) (Fibroblast; [5]): 88% and 86%; Population Pyknosed Nuclei (%) (Fibroblast; [5]): 20% and 21%; Total Cell Count (Fibroblast; [5]): 123 and 267; Population Apoptotic (%) (Fibroblast; [6]): 50% and 25%; Population Fragmented Nuclei (%) (Fibroblast; [6]): 35% and 48%; Population Healthy Nuclei (%) (Fibroblast; [6]): 40% and 37%; Population Hoechst High Intensity Objects (%) (Fibroblast; [6]): 35% and 44%; Population Membrane Permeable-Phenotype (%) (Fibroblast; [6]): 29% and 27%; Population Mitochondria Different-Phenotype (%) (Fibroblast; [6]): 11% and 18%; Population Mitotic Cells (%) (Fibroblast; [6]): 50% and 75%; Population Normal (%) (Fibroblast; [6]): 64% and 55%; Population Pyknosed Nuclei (%) (Fibroblast; [6]): 23% and 13%; Population Tubulin-Different-Phenotype (%) (Fibroblast; [6]): 47% and 100%; Total Cell Count (Fibroblast; [6]): 65 and 52; Population Apoptotic (%) (Fibroblast; [7]): 53%; Population Fragmented Nuclei (%) (Fibroblast; [7]): 20%; Population Healthy Nuclei (%) (Fibroblast; [7]): 41%; Population Hoechst High Intensity Objects (%) (Fibroblast; [7]): 20%; Population Membrane Permeable-Phenotype (%) (Fibroblast; [7]): 21%; Population Mitochondria Different-Phenotype (%) (Fibroblast; [7]): 42%; Population Mitotic Cells (%) (Fibroblast; [7]): 46%; Population Normal (%) (Fibroblast; [7]): 79%; Population Pyknosed Nuclei (%) (Fibroblast; [7]): 37%; Population Tubulin-Different-Phenotype (%) (Fibroblast; [7]): 84%; Total Cell Count (Fibroblast; [7]): 99; Population Apoptotic (%) (Fibroblast; [8]): 87%; Population Fragmented Nuclei (%) (Fibroblast; [8]): 14%; Population Healthy Nuclei (%) (Fibroblast; [8]): 71%; Population Hoechst High Intensity Objects (%) (Fibroblast; [8]): 6%; Population Membrane Permeable-Phenotype (%) (Fibroblast; [8]): 34%; Population Mitochondria Different-Phenotype (%) (Fibroblast; [8]): 56%; Population Mitotic Cells (%) (Fibroblast; [8]): 12%; Population Normal (%) (Fibroblast; [8]): 93%; Population Pyknosed Nuclei (%) (Fibroblast; [8]): 14%; Population Tubulin-Different-Phenotype (%) (Fibroblast; [8]): 95%; Total Cell Count (Fibroblast; [8]): 61; Population Apoptotic (%) (Fibroblast; [9]): 65% and 78%; Population Fragmented Nuclei (%) (Fibroblast; [9]): 19% and 29%; Population Healthy Nuclei (%) (Fibroblast; [9]): 59% and 57%; Population Hoechst High Intensity Objects (%) (Fibroblast; [9]): 18% and 12%; Population Membrane Permeable-Phenotype (%) (Fibroblast; [9]): 17% and 16%; Population Mitotic Cells (%) (Fibroblast; [9]): 34% and 21%; Population Normal (%) (Fibroblast; [9]): 81% and 87%; Population Pyknosed Nuclei (%) (Fibroblast; [9]): 21% and 13%; Total Cell Count (Fibroblast; [9]): 254 and 121; Population Apoptotic (%) (Fibroblast; [10]): 70% and 83%; Population Fragmented Nuclei (%) (Fibroblast; [10]): 43% and 66%; Population Healthy Nuclei (%) (Fibroblast; [10]): 34% and 17%; Population Hoechst High Intensity Objects (%) (Fibroblast; [10]): 33% and 36%; Population Membrane Permeable-Phenotype (%) (Fibroblast; [10]): 13% and 28%; Population Mitotic Cells (%) (Fibroblast; [10]): 30% and 16%; Population Normal (%) (Fibroblast; [10]): 66% and 63%; Population Pyknosed Nuclei (%) (Fibroblast; [10]): 22% and 15%; Population Tubulin-Different-Phenotype (%) (Fibroblast; [10]): 66% and 100%; Total Cell Count (Fibroblast; [10]): 66 and 61; Population Apoptotic (%) (Fibroblast; [11]): 76%; Population Fragmented Nuclei (%) (Fibroblast; [11]): 43%; Population Healthy Nuclei (%) (Fibroblast; [11]): 39%; Population Hoechst High Intensity Objects (%) (Fibroblast; [11]): 25%; Population Membrane Permeable-Phenotype (%) (Fibroblast; [11]): 13%; Population Mitochondria Different-Phenotype (%) (Fibroblast; [11]): 51%; Population Mitotic Cells (%) (Fibroblast; [11]): 23%; Population Normal (%) (Fibroblast; [11]): 74%; Population Pyknosed Nuclei (%) (Fibroblast; [11]): 17%; Population Tubulin-Different-Phenotype (%) (Fibroblast; [11]): 82%; Total Cell Count (Fibroblast; [11]): 99; Population Apoptotic (%) (Fibroblast; [12]): 100%; Population Fragmented Nuclei (%) (Fibroblast; [12]): 14%; Population Healthy Nuclei (%) (Fibroblast; [12]): 68%; Population Hoechst High Intensity Objects (%) (Fibroblast; [12]): 10%; Population Membrane Permeable-Phenotype (%) (Fibroblast; [12]): 21%; Population Mitochondria Different-Phenotype (%) (Fibroblast; [12]): 56%; Population Mitotic Cells (%) (Fibroblast; [12]): 0%; Population Normal (%) (Fibroblast; [12]): 90%; Population Pyknosed Nuclei (%) (Fibroblast; [12]): 16%; Population Tubulin-Different-Phenotype (%) (Fibroblast; [12]): 81%; Total Cell Count (Fibroblast; [12]): 60; Population Apoptotic (%) (Fibroblast; [13]): 60%; Population Fragmented Nuclei (%) (Fibroblast; [13]): 36%; Population Healthy Nuclei (%) (Fibroblast; [13]): 51%; Population Hoechst High Intensity Objects (%) (Fibroblast; [13]): 14%; Population Membrane Permeable-Phenotype (%) (Fibroblast; [13]): 13%; Population Mitochondria Different-Phenotype (%) (Fibroblast; [13]): 55%; Population Mitotic Cells (%) (Fibroblast; [13]): 40%; Population Normal (%) (Fibroblast; [13]): 85%; Population Pyknosed Nuclei (%) (Fibroblast; [13]): 11%; Population Tubulin-Different-Phenotype (%) (Fibroblast; [13]): 95%; Total Cell Count (Fibroblast; [13]): 98; Population Apoptotic (%) (Fibroblast; [14]): 0%; Population Fragmented Nuclei (%) (Fibroblast; [14]): 40%; Population Healthy Nuclei (%) (Fibroblast; [14]): 59%; Population Hoechst High Intensity Objects (%) (Fibroblast; [14]): 10%; Population Membrane Permeable-Phenotype (%) (Fibroblast; [14]): 16%; Population Mitochondria Different-Phenotype (%) (Fibroblast; [14]): 42%; Population Mitotic Cells (%) (Fibroblast; [14]): 0%; Population Normal (%) (Fibroblast; [14]): 89%; Population Pyknosed Nuclei (%) (Fibroblast; [14]): 0%; Population Tubulin-Different-Phenotype (%) (Fibroblast; [14]): 96%; Total Cell Count (Fibroblast; [14]): 105; Growth Rate (U2OS; 0 h, replicate number 1, timepoint 0 hours): 1; Growth Rate (U2OS; 0 h, replicate number 2, timepoint 0 hours): 0; Growth Rate (U2OS; [1]): 1; Growth Rate (U2OS; [2]): 0; Growth Rate (U2OS; 12 h, replicate number 2, timepoint 12 hours): 1; Growth Rate (U2OS; [3]): 0; Growth Rate (U2OS; [4]): 0; Growth Rate (U2OS; 24 h, replicate number 2, timepoint 24 hours): 1
